SUMO Mot1 rescue: blocks SUMOylation pathway, rescuing yeast Mot1-301 growth | S. cerevisiae Mot1-301 growth rescue, ATP luminescence, 38.5C; percent above DMSO median, 100 means doubled | growth rescue, % at 18.8 µM | 320,000 compounds, 1% hits | AID 2716;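 active = every valid replicate shows activation above 250% relative to neutral control wells; inactive = the rest, any valid replicate at or below 250%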;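 also: OY570 slx delta 5 strain wells were the positive control but not used for scaling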
APOBEC3A inh: human APOBEC3A DNA deaminase inhibition; P31941; 330,000 compounds, 0.41% hits; inhibition, % at 20 µM; recombinant A3A, FAM/TAMRA ssDNA deamination fluorescence;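 active = at least 40% inhibition at 20 µM here, with at most 30% in a related deaminase screen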;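 also: plate controls were A3A with DMSO for no effect and wells lacking A3A enzyme for full effect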
Target sequence (P31941 whole entry, looked up): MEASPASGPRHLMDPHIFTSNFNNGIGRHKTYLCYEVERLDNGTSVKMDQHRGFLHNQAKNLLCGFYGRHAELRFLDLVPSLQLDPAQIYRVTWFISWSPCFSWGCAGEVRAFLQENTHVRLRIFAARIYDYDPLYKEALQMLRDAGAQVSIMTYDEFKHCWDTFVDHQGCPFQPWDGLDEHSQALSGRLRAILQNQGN
A3G deaminase: blocks human APOBEC3G single-stranded DNA deamination; Q9HC16; recombinant A3G, ssDNA deamination FAM/TAMRA fluorescence; inhibition, % at 20 µM; 330,000 compounds, 0.28% hits; AID 493012;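 active = inhibition of at least 40% at 20 µM, with no more than 30% in the related APOBEC3A deaminase screen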;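 also: plate controls were DMSO wells with A3G for no effect and wells lacking A3G enzyme for full effect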
ASAP1 GAP inh: ASAP1 ArfGAP inhibition; Q9ULH1; ASAP1-stimulated ARF1 GTP hydrolysis, GDP FP detection; inhibition, % at 16.5 µM; 360,000 compounds, 0.19% hits; AID 624377; in the data active = inhibition above about 25%;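 also: 0% = vehicle with enzyme and substrate and 100% = no enzyme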
Target sequence (Q9ULH1 325-724 limits assumed): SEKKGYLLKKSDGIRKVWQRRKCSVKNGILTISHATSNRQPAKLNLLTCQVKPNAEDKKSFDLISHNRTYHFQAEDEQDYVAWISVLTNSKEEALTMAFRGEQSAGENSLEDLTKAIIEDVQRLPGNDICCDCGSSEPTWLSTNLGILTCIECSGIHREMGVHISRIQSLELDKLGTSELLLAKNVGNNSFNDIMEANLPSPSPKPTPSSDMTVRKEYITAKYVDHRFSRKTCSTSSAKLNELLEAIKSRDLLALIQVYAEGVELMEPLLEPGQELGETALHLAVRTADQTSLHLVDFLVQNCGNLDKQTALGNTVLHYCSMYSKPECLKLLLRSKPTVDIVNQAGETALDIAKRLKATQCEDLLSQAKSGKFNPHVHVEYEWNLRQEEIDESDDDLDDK
ARFGAP1 inh: inhibitors of rat ARFGAP1; 360,000 compounds, 0.26% hits; inhibition, % at 16.5 µM; Arfgap1-stimulated ARF1 GTP hydrolysis, GDP FP detection; AID 651572; Q62848;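 active = inhibition above a per-plate limit, mean inhibition of low control wells plus 3 SD, cut at about 25% in these data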;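 also: 0% = DMSO wells with enzyme and 100% = wells lacking Arfgap1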
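Assay system: purified rat His6-Arfgap1 residues 1-136 (GAP domain); Reagent: human Δ17 ARF1 bound to GTP; Dosing: 16.5 µM single point, 1.26% DMSO; Times: GTP hydrolysis reaction 2 h at 25 °C; Signal: FP, GDP Alexa 633 tracer displaced from anti-GDP antibody, 620/688 nm; Measure: % inhibition from polarization.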
C2C12 statin: suppression of simvastatin myotoxicity; C2C12 myotubes + simvastatin, ATP luminescence, 48 h; scaled: DMSO 0, geranylgeraniol control 100; 330,000 compounds, 0.78% hits; rescue of ATP level, % at 7.49 µM;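 active = mean ATP rescue above about 67%, or every replicate alone reaching that limit, limit read from the data, passing the limit was not always enough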;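 also: myotubes were challenged with 10 µM simvastatin during compound exposure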
Mot1 SUMO dose: yeast SUMO pathway inhibition in dose response; growth activity, percent, % at 42 µM; S. cerevisiae Mot1-301 galactose growth, ATP luminescence, 24 h; -100 = growth of slx-deleted rescue strain; shares compounds with SUMO Mot1 rescue; AID 493004; 2,300 tested, under 10 active;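 active = Signal drops as the depositor expects, and the fitted half-maximal dose is no more than ten times the top valid tested dose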;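 also: more negative values mean stronger growth rescue toward the control strain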
An asterisk follows results filed as active. Shown are actives, neighbours in structure and some others; about 2.1% of the full set was active somewhere.

`CCOC(=O)c1oc2ccccc2c1COC(=O)CNC(=O)c1cccc(C)c1` gave SUMO Mot1 rescue 984.1*, APOBEC3A inh -0.6, A3G deaminase -3.1, ASAP1 GAP inh 11.6, ARFGAP1 inh 0.0, C2C12 statin -15.9 and Mot1 SUMO dose 0.1.
`CCCNC(=O)CCc1cc(C(C)(C)C)c(O)c(C(C)(C)C)c1` gave SUMO Mot1 rescue -0.2, APOBEC3A inh -1.3, A3G deaminase -3.4, ASAP1 GAP inh 8.6 and ARFGAP1 inh -7.4.
O=c1c2ccccc2nc(COc2ccccc2)n1/N=C/c1cn[nH]c1-c1ccccc1 was read as SUMO Mot1 rescue 647.1*, APOBEC3A inh -3.2, A3G deaminase -0.7, ASAP1 GAP inh 11.2, ARFGAP1 inh 1.6, C2C12 statin -6.2 and Mot1 SUMO dose -0.7.
CC1=Nc2ccc(C)cc2N(Cc2ccccc2)C(=O)C1 was read as SUMO Mot1 rescue 628.5*, APOBEC3A inh -3.0, A3G deaminase -2.9, ASAP1 GAP inh 2.4, ARFGAP1 inh -4.8, C2C12 statin -10.5 and Mot1 SUMO dose 0.1.
`Cc1c(Cl)cccc1NC(=S)NCCCN(C)C` gave SUMO Mot1 rescue 392.6*, APOBEC3A inh -0.6, A3G deaminase -4.3, ASAP1 GAP inh 1.4, ARFGAP1 inh -1.5 and Mot1 SUMO dose 0.2.
Screening C[C@H](CO)N1C[C@H](C)[C@H](CN(C)C(=O)C2CCOCC2)Oc2ncc(C#Cc3cccc(F)c3)cc2C1=O returned C2C12 statin 12.2.
COc1cccc(CNC(=O)CCCn2nc(C)c3c(C)n(-c4ccccc4)nc3c2=O)c1 was read as SUMO Mot1 rescue 531.1*, APOBEC3A inh -6.9, A3G deaminase -6.9, ASAP1 GAP inh 9.0, ARFGAP1 inh -9.1, C2C12 statin -10.8 and Mot1 SUMO dose 0.2.
For COc1ccc(C(=O)Nn2c(SCC(=O)NCc3ccccc3)nc3ccccc3c2=O)cc1 the results were SUMO Mot1 rescue active, APOBEC3A inh -2.0, A3G deaminase -3.1, ASAP1 GAP inh -5.1, ARFGAP1 inh 12.3 and Mot1 SUMO dose 0.0.
Screening O=C(O)CNS(=O)(=O)Cc1ccccc1 returned SUMO Mot1 rescue 917.5*, APOBEC3A inh -4.2, A3G deaminase -6.6, ASAP1 GAP inh -11.6, ARFGAP1 inh -5.1, C2C12 statin -4.5 and Mot1 SUMO dose -0.7.
For O=C(C[C@@H]1CC[C@H]2[C@@H](COC[C@H](O)CN2Cc2cc(F)ccc2F)O1)N1CCc2ccccc2C1 the results were C2C12 statin 15.5.
`CCOc1ccc(C(=O)NCC2OCCc3ccccc32)cc1` (centres undefined) gave SUMO Mot1 rescue 747.5*, APOBEC3A inh 2.8, A3G deaminase 4.4, ASAP1 GAP inh -5.6, ARFGAP1 inh -2.5, C2C12 statin 17.6 and Mot1 SUMO dose 0.2.
For COc1ccc(C=C2C(=O)OC(C)(C)OC2=O)cc1OC the results were SUMO Mot1 rescue 16.4, APOBEC3A inh -3.0, A3G deaminase -2.8, ASAP1 GAP inh 4.0, ARFGAP1 inh -4.1 and C2C12 statin -1.2.
Screening Nc1ccc(S(=O)(=O)NNC(=O)C(=O)NNc2ccccc2)cc1 returned SUMO Mot1 rescue 405.2*, APOBEC3A inh -2.7, A3G deaminase -6.7, ASAP1 GAP inh 0.0, ARFGAP1 inh 1.5, C2C12 statin -2.8 and Mot1 SUMO dose 0.1.
C[C@@H]1CN([C@H](C)CO)C(=O)Cc2cc(NC(=O)Cc3cn(C)c4ccccc34)ccc2O[C@@H]1CN(C)Cc1ccccc1 was read as C2C12 statin 47.8.
For CC(C)NC(=O)N[C@@H]1C=C[C@@H](CC(=O)NCCCN(C)C)O[C@H]1CO the results were C2C12 statin -21.1.
Screening Cc1nc2ccc(NC(=O)c3ccco3)cc2s1 returned SUMO Mot1 rescue 363.0*, APOBEC3A inh 14.0, A3G deaminase 1.6, ASAP1 GAP inh -8.3, ARFGAP1 inh 2.9 and Mot1 SUMO dose -0.2.
Screening Cc1ccc(S(=O)(=O)N2CCCOC2CNC(=O)C(=O)NCCN2CCOCC2)cc1 (centres undefined) returned SUMO Mot1 rescue 0.5, APOBEC3A inh -0.6, A3G deaminase -6.7, ASAP1 GAP inh 5.8, ARFGAP1 inh -9.1 and C2C12 statin 8.1.
CCOC(=O)C1CCCN(C(=O)/C=C/c2ccc(Cl)cc2)C1 (centres undefined) was read as SUMO Mot1 rescue 419.9*, APOBEC3A inh -0.7, A3G deaminase -4.3, ASAP1 GAP inh -2.8, ARFGAP1 inh -3.3 and Mot1 SUMO dose -0.7.
O=C(O)c1cccc(S(=O)(=O)N2CCN(c3ccccn3)CC2)c1 was read as SUMO Mot1 rescue -8.4, APOBEC3A inh -3.9, A3G deaminase -5.4, ASAP1 GAP inh 10.3, ARFGAP1 inh 6.2 and C2C12 statin -1.8.
Screening COc1cc(NC(=O)C2CCCC2)c(OC)cc1Cl returned SUMO Mot1 rescue 17.5, APOBEC3A inh -0.2, A3G deaminase -1.6, ASAP1 GAP inh 0.9, ARFGAP1 inh 6.9 and C2C12 statin 3.9.
Screening CC(OC(=O)c1cc(S(=O)(=O)N2CCOCC2)ccc1F)C(=O)NCc1ccc2c(c1)OCO2 (centres undefined) returned SUMO Mot1 rescue 373.6*, APOBEC3A inh 0.7, A3G deaminase -9.8, ASAP1 GAP inh -9.9, ARFGAP1 inh 9.7, C2C12 statin 2.7 and Mot1 SUMO dose 0.0.
`CC(=O)C(C(c1ccccc1)c1c[nH]c2ccccc12)[N+](=O)[O-]` (centres undefined) gave SUMO Mot1 rescue 402.1*, APOBEC3A inh -3.6, A3G deaminase -8.5, ASAP1 GAP inh 2.2, ARFGAP1 inh 10.5, C2C12 statin -9.2 and Mot1 SUMO dose -0.8.
For O=C(c1ccccc1)N1CCN(c2ccccc2)CC1 the results were ASAP1 GAP inh 4.4, ARFGAP1 inh -4.8 and C2C12 statin -2.1.
Screening C[C@@H]1CN([C@@H](C)CO)C(=O)c2cc(C3=CCCC3)cnc2O[C@@H]1CN(C)C(=O)Nc1cccc(F)c1 returned C2C12 statin 12.1.
COc1ccc(C(=O)NCC2OCCc3ccccc32)cc1 (centres undefined) was read as SUMO Mot1 rescue -13.7, APOBEC3A inh 2.3, A3G deaminase 0.8, ASAP1 GAP inh 14.0, ARFGAP1 inh 0.7 and C2C12 statin 4.8.
Screening Cc1ccc(-c2ccc(/C=N/n3cnnc3)o2)cc1 returned SUMO Mot1 rescue 504.7*, APOBEC3A inh -2.9, A3G deaminase -8.0, ASAP1 GAP inh -9.6, ARFGAP1 inh 3.9, C2C12 statin -0.9 and Mot1 SUMO dose -0.6.
CCOc1ccc(CN(CCC#N)C(=S)NC(=O)c2ccccc2)cc1 was read as SUMO Mot1 rescue -8.4, APOBEC3A inh -2.0, A3G deaminase -12.1, ASAP1 GAP inh 5.8 and ARFGAP1 inh 2.2.
`COc1ccc(C2C(C(C)=O)=C(O)C(=O)N2CCO)c(OC)c1` (centres undefined) gave SUMO Mot1 rescue 893.0*, APOBEC3A inh -6.6, A3G deaminase -7.0, ASAP1 GAP inh -3.3, ARFGAP1 inh -8.7, C2C12 statin 7.5 and Mot1 SUMO dose 0.9.

Screening results as filed in PubChem.
